Measurements pooled from the literature.
Sample: plasma

| Structure (SMILES) | species | route | dose | notes | measurement | result |
| --- | --- | --- | --- | --- | --- | --- |
| Cc1ccc(C(=O)N(CCCN)[C@@H](c2oc3cc(Cl)ccc3c(=O)c2Cc2ccccc2)C(C)C)cc1 | human | intravenous | 5 mg/m² | single dose, patients, infusion | AUC | 8.96 µg·h/mL |
| COc1ccc([C@@H]2CN(C(=O)[C@@H](O)CO)C[C@@]2(C)[C@@H](C)O)cc1OC1CN(c2ccc(C)cn2)C1 | human | oral | 10 mg | single dose, healthy volunteers | AUC(0-t) | 2.75 µg·h/mL |
| COCCOc1cnc2ccn([C@H](C)c3nnc4c(F)cc(-c5cnn(C)c5)cn34)c(=O)c2c1 | human | oral | 300 mg | multiple doses, once daily, patients | AUC(0-t) | 55.9 µg·h/mL |
| COc1cc(C(=O)NC2CCN(C)CC2)c(F)cc1Nc1ncc(C(F)(F)F)c(Oc2cccc3c2C(=O)N(C)C3)n1 | human | oral | 50 mg | multiple doses, once daily, steady state, patients | AUC | 4.89 µM·h |
| CO[C@@H]1[C@H](OC(=O)N2CC(CCN3CCOCC3)C2)CC[C@]2(CO2)[C@H]1[C@@]1(C)O[C@@H]1CC=C(C)C | human | subcutaneous | 4.8 mg | single dose, healthy volunteers | AUC(0-t) | 0.0216 µg·h/mL |
| CO[C@H]1CC[C@H](N2C(=O)CNc3ncc(-c4ccc(C(C)(C)O)nc4)nc32)CC1 | human | oral | 15 mg | multiple doses, patients | AUC(0-t) | 0.383 µg·h/mL |
| Cn1cc(-c2ccc(S(=O)(=O)[C@@H]3C[C@@H](C(=O)NC4(C#N)CC4)N(C(=O)C4(C(F)(F)F)CC4)C3)c(C(F)(F)F)c2)cn1 | human | oral | 30 mg | single dose, fasted, healthy volunteers | AUC(0-inf) | 3.24 µg·h/mL |
| CC(C)n1cc(C#N)c2cc(-n3cc(C(=O)O)cn3)ccc21 | human | oral | 100 mg | single dose, fasted, healthy volunteers | AUC(0-inf) | 19.6 µg·h/mL |
| CS(=O)(=O)CCC#N | human | oral | 100 mg | multiple doses, once daily | AUC | 70.3 µg·h/mL |
| CC(C)(O)c1ccccc1-c1ccc2[nH]c(/C=C/c3ccc(C(F)(F)F)cc3)nc2c1 | male human | oral | 225 mg | single dose, fasted, healthy volunteers | AUC(0-t) | 27.9 µg·h/mL |
| Cn1c(=O)oc2ccc(-c3ccc(C[C@@H](C#N)NC(=O)[C@@H]4CNCCCO4)cc3)cc21 | male human | oral | 35 mg | single dose, healthy volunteers | AUC | 13.2 µM·h |
| CCc1nc2c(C)cc(N3CCN(CC(=O)N4CC(O)C4)CC3)cn2c1N(C)c1nc(-c2ccc(F)cc2)c(C#N)s1 | human | oral | 20 mg | single dose, fed, healthy volunteers | AUC(0-inf) | 0.5 µg·h/mL |
